Data on seven compounds can be found in ChEMBL document CHEMBL4680069, “Itaconate is a covalent inhibitor of the Mycobacterium tuberculosis isocitrate lyase” (RSC Med Chem, 2021).

The nature of test [1]: Covalent inhibition of wild type N-terminal polyhis-tagged TEV protease cleavage site fused Mycobacterium tuberculosis ICL1 expressed in Escherichia coli BL21 (DE3) using DL-isocitrate as substrate measured after 1 hr by UV-Vis spectrophotometric analysis. The method, boiled down:
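Recombinant ICL1 at 20 nM with 1 mM DL-isocitrate and 1 mM MgCl2 in 50 mM Tris pH 7.5. Includes 10 mM phenylhydrazine-HCl to trap product. Inhibitor tested at varying concentrations to give IC50. Four separate measurements; errors are standard deviations.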

A short description of test [2]: Binding affinity to wild type N-terminal polyhis-tagged TEV protease cleavage site fused Mycobacterium tuberculosis ICL1 expressed in Escherichia coli BL21 (DE3) in presence of glyoxylate by NMR binding analysis.
Test [3] deals with Mycobacterium tuberculosis. Nature of the test: Binding affinity to wild type N-terminal polyhis-tagged TEV protease cleavage site fused Mycobacterium tuberculosis ICL1 expressed in Escherichia coli BL21 (DE3) assessed as covalent adduct formation in presence of glyoxylate by NMR binding analysis.
Test [4] deals with Mycobacterium tuberculosis. Put plainly: Binding affinity to wild type N-terminal polyhis-tagged TEV protease cleavage site fused Mycobacterium tuberculosis ICL1 expressed in Escherichia coli BL21 (DE3) assessed as covalent adduct formation at 1 mM measured after 75 mins in presence of Mg2+ by LC-MS/MS analysis relative to control.
The nature of test [5]: Binding affinity to wild type N-terminal polyhis-tagged TEV protease cleavage site fused Mycobacterium tuberculosis ICL1 expressed in Escherichia coli BL21 (DE3) in presence of Mg2+ and glyoxylate by NMR binding analysis.
The subject of test [6] is Mycobacterium tuberculosis. Put plainly: Binding affinity to recombinant Mycobacterium tuberculosis CDC1551 ICL2 (Cys215-Arg233) expressed in Escherichia coli BL21 (DE3) LOBSTR assessed as covalent adduct formation at 1 mM incubated overnight in presence of Mg2+ followed by trypsin protease digestion by tandem mass spectrometry analysis. Particulars: time 12.0 hrs.
A short description of test [7]: Binding affinity to wild type N-terminal polyhis-tagged TEV protease cleavage site fused Mycobacterium tuberculosis ICL1 expressed in Escherichia coli BL21 (DE3) in presence of MgCl2 by NMR binding analysis.
Test [8] relates to Mycobacterium tuberculosis. Nature of the test: Binding affinity to wild type N-terminal polyhis-tagged TEV protease cleavage site fused Mycobacterium tuberculosis ICL1 expressed in Escherichia coli BL21 (DE3) assessed as covalent adduct formation at 1 mM measured after 5 hrs in presence of Mg2+ by LC-MS/MS analysis relative to control.
The subject of test [9] is Mycobacterium tuberculosis. Nature of the test: Binding affinity to wild type N-terminal polyhis-tagged TEV protease cleavage site fused Mycobacterium tuberculosis ICL1 expressed in Escherichia coli BL21 (DE3) assessed as compound-protein covalent adduct formation by measuring molecular mass at 1 mM after 12 hrs in presence of MgCl2 by LC-MS analysis.
Test [10] concerns Mycobacterium tuberculosis. Nature of the test: Binding affinity to wild type N-terminal polyhis-tagged TEV protease cleavage site fused Mycobacterium tuberculosis ICL1 (Ala170-Lys197) expressed in Escherichia coli BL21 (DE3) assessed as covalent adduct formation at 1 mM incubated overnight in presence of Mg2+ followed by trypsin protease digestion by tandem mass spectrometry analysis. Particulars: time 12.0 hrs.

A short description of test [11]: Binding affinity to wild type N-terminal polyhis-tagged TEV protease cleavage site fused Mycobacterium tuberculosis ICL1 expressed in Escherichia coli BL21 (DE3) in absence of Mg2+ by NMR binding analysis.
Test [12] concerns Mycobacterium tuberculosis. Nature of the test: Binding affinity to wild type N-terminal polyhis-tagged TEV protease cleavage site fused Mycobacterium tuberculosis ICL1 expressed in Escherichia coli BL21 (DE3) assessed as compound-protein covalent adduct formation at 1 mM in absence of Mg2+ by LC-MS analysis.
The subject of test [13] is Mycobacterium tuberculosis. Nature of the test: Binding affinity to wild type N-terminal polyhis-tagged TEV protease cleavage site fused Mycobacterium tuberculosis ICL1 expressed in Escherichia coli BL21 (DE3) assessed as covalent adduct formation at 1 mM measured after 1 min in presence of Mg2+ and glyoxylate by LC-MS/MS analysis relative to control.

pIC50, pKd: −log10 of the molar value. Active and inactive are the calls of the source. The rule behind the calls is not given here.

By pIC50 is commonly meant the negative decadic logarithm of the IC50, by convention in mol/L. Read a low pIC50 as a high IC50. As to `O=C(O)C/C(=C\c1ccccc1)C(=O)O`, in test [1], the pIC50 is 2.59.
In test [1], `O=C(O)/C=C(/CC(=O)O)C(=O)O` had a pIC50 of 2.28.
Still for that read-out and setting: as for `C=C(CC(=O)OC)C(=O)OC`, the figure is less than 2.00; as for `C/C=C(\CC(=O)OC)C(=O)OC`, less than 2.00; as for `C/C=C(\CC(=O)O)C(=O)O`, 2.51.
The same measure, in the same setting: next, `O=C(O)/C=C(\CC(=O)O)C(=O)O` [ACONITIC ACID]: 2.30.
The term pKd denotes the Kd on a negative log10 scale, so that one unit is a factor of ten. In the case of `C=C(CC(=O)O)C(=O)O` [ITACONATE], the pKd in [2] is less than 3.30; in test [5], 3.91; in test [7], 3.95; in test [11], less than 3.30. In addition, the outcome in test [3] and in test [12] was inactive. Moreover, the Activity in test [4] amounted to 50%; in [8] it was 100%; in test [13] it was 100%. Besides, the outcome in test [6], in test [9] and in test [10] was Active. Besides, the pIC50 in test [1] is 3.38.
